Values after ≈ are worked out from the molar mass of the structure shown. Active and inactive are the calls of the source.

In one data set the target is T1, Insulin-degrading enzyme (Homo sapiens, UniProt P14735).
T1 sequence (P14735 whole entry): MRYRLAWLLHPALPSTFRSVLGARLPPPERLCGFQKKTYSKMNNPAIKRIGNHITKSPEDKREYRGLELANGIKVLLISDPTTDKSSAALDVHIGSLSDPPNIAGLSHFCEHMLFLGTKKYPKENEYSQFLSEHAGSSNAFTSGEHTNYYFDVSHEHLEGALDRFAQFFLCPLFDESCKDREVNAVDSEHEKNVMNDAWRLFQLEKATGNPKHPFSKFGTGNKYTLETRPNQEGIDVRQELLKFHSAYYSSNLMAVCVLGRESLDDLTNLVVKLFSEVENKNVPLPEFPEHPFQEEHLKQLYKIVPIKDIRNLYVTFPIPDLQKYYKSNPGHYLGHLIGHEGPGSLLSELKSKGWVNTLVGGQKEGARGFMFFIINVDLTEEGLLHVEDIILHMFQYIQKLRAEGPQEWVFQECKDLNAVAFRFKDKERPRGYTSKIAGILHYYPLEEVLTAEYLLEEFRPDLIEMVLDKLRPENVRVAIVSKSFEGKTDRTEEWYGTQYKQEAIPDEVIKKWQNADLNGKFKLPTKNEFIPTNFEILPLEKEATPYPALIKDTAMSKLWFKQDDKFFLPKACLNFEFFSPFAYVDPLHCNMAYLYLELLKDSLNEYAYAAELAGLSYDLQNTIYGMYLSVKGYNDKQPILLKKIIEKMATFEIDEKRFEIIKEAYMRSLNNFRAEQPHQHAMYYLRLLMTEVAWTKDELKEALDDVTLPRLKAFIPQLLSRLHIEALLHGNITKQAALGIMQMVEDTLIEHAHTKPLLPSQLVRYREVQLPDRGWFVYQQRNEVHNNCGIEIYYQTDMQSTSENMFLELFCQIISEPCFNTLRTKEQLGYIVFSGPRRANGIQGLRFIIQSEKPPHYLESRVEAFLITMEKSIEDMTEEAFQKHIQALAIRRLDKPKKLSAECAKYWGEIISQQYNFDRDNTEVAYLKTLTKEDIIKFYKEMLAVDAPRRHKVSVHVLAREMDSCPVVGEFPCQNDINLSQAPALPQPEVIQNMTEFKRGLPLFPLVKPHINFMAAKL
Nature of the data set: (§1) Inhibition of human recombinant IDE-mediated amyloid beta (16 to 23) hydrolysis using ATTO 655-Cys-Lys-Leu-Val-Phe-Phe-Ala-Glu-Asp-Trp as substrate preincubated for 10 mins measured after 30 mins by spectrophotometer analysis.

Data set [1] deals with Disintegrin and metalloproteinase domain-containing protein 17 (Homo sapiens, UniProt P78536). The data set is described as follows: Inhibition of human recombinant TACE-mediated amyloid beta hydrolysis after 5 mins by fluorimetry assay.
Sequence of Disintegrin and metalloproteinase domain-containing protein 17 (P78536 whole entry, the tested form may be a part): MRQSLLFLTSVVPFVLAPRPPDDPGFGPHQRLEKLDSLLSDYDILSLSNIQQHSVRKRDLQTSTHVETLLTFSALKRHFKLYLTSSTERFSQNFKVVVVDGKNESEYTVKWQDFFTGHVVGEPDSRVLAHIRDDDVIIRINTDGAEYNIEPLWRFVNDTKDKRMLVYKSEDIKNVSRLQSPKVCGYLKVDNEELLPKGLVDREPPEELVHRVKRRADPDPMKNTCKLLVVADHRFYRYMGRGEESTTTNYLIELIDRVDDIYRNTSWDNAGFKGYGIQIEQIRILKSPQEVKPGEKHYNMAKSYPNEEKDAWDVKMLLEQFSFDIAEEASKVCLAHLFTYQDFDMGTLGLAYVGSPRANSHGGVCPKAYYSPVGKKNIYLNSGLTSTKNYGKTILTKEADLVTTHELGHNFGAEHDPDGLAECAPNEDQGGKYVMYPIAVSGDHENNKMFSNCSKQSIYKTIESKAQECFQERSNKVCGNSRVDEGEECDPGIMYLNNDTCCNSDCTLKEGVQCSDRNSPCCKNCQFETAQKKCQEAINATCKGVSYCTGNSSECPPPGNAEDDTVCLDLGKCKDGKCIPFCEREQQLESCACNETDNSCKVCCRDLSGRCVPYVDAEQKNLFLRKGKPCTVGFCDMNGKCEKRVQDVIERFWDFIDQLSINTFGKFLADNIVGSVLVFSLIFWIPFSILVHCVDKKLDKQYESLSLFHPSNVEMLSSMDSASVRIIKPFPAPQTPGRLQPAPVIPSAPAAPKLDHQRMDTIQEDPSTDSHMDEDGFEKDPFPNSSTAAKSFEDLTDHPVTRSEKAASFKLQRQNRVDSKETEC
The nature of data set [2]: Half life in human liver microsomes at 1 uM by LC-MS/MS analysis. Type of data set: ADME. (In general: Microsomes from liver hold many membrane-bound enzymes, among them those of drug oxidation.)
A further data set deals with T2, Interstitial collagenase (Homo sapiens, UniProt P03956).
T2 sequence (P03956 whole entry): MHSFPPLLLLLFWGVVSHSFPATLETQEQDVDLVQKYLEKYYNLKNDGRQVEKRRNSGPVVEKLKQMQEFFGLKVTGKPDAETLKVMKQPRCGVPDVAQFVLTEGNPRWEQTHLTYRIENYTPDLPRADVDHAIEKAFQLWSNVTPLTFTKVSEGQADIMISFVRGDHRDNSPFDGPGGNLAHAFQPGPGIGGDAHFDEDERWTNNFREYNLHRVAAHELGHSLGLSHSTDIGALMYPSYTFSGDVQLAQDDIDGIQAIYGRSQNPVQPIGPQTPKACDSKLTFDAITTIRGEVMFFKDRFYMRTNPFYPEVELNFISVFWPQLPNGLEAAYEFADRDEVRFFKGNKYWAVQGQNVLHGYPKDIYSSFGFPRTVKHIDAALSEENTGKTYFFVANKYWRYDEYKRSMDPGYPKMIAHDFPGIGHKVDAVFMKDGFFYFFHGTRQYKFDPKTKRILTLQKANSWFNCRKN
Nature of the data set: Inhibition of human recombinant MMP1-mediated amyloid beta hydrolysis using DNP-Pro-Cha-Gly- Cys(Me)-His-Ala- Lys(n-Me-Abz)-NH2 as substrate after 40 mins by fluorimetry assay.

A short description of data set [3]: Half life in mouse plasma at 10 uM by LC-MS/MS analysis. Type of data set: ADME, cell-free.
Data set [4] can be described thus: Half life in IHH cell culture medium at 10 uM by LC-MS/MS analysis. Format: physicochemical, HH. Summed up: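 Stability measured in William's E medium with 10% fetal calf serum.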
The target in data set [5] is Angiotensin-converting enzyme 2 (Homo sapiens, UniProt Q9BYF1). Nature of the data set: Inhibition of human recombinant ACE2-mediated amyloid beta hydrolysis using Mca-Tyr-Val-Ala-Asp-Pro-Ala-Lys-(DNP)-OH as substrate after 20 mins by fluorimetry assay.
Sequence of Angiotensin-converting enzyme 2 (Q9BYF1 whole entry): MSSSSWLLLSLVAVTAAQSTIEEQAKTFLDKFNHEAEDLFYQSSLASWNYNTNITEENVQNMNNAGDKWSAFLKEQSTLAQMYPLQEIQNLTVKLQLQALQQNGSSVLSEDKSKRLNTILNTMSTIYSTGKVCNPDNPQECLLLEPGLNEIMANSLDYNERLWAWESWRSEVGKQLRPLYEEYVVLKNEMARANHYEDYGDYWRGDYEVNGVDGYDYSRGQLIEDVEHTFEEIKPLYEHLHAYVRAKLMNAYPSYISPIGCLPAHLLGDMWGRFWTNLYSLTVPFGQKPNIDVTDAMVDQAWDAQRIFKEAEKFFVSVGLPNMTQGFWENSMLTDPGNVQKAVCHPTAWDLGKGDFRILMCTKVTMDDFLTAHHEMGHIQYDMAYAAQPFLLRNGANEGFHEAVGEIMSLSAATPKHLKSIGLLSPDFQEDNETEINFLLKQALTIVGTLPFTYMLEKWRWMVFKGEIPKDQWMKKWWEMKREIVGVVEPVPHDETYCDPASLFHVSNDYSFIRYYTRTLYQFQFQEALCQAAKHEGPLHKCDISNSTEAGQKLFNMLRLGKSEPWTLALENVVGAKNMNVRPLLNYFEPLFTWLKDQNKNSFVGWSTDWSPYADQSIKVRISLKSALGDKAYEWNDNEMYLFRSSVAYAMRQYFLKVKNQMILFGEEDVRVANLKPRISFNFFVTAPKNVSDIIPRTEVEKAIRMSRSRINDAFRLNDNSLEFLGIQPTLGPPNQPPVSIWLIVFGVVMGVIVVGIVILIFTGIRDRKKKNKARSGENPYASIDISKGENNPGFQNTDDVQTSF
Data set [6] addresses Angiotensin-converting enzyme (Homo sapiens, UniProt P12821). Nature of the data set: Inhibition of human ACE-mediated amyloid beta hydrolysis.
Data set [7] is described as follows: Solubility of the compound in PBS at pH 7.4. Type of data set: physicochemical.
The target of data set [8] is T3, Endothelin-converting enzyme 1 (Homo sapiens, UniProt P42892).
T3 sequence (P42892 whole entry): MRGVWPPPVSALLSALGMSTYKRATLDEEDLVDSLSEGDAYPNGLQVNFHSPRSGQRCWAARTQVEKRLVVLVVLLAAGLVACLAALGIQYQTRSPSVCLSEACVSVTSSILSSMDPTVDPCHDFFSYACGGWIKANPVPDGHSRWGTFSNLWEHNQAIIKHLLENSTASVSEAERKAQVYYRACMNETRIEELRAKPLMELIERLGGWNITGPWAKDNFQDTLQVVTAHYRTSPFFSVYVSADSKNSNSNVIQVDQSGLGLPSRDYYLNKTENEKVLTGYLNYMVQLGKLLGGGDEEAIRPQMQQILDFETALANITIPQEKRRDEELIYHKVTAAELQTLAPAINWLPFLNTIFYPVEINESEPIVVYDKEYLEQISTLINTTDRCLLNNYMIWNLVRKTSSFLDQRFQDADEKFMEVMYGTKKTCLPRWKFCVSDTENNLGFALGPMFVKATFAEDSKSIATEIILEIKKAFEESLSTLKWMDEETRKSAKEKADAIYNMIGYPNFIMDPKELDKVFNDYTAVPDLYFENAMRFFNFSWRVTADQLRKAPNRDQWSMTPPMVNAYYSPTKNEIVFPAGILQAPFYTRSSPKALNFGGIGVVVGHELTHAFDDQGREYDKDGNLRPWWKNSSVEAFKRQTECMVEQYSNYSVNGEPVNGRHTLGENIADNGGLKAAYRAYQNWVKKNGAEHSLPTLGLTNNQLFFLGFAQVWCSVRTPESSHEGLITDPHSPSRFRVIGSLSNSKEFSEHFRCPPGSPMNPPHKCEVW
Nature of the data set: Inhibition of human recombinant ECE1-mediated amyloid beta hydrolysis after 45 mins by fluorimetry assay.

A short description of data set [9]: PBS-octanol partition coefficient, log D of the compound. Type of data set: physicochemical.
In the next data set the target is Neprilysin (Homo sapiens, UniProt P08473). Nature of the data set: Inhibition of human NEP-mediated amyloid beta hydrolysis.
Sequence of Neprilysin (P08473 whole entry): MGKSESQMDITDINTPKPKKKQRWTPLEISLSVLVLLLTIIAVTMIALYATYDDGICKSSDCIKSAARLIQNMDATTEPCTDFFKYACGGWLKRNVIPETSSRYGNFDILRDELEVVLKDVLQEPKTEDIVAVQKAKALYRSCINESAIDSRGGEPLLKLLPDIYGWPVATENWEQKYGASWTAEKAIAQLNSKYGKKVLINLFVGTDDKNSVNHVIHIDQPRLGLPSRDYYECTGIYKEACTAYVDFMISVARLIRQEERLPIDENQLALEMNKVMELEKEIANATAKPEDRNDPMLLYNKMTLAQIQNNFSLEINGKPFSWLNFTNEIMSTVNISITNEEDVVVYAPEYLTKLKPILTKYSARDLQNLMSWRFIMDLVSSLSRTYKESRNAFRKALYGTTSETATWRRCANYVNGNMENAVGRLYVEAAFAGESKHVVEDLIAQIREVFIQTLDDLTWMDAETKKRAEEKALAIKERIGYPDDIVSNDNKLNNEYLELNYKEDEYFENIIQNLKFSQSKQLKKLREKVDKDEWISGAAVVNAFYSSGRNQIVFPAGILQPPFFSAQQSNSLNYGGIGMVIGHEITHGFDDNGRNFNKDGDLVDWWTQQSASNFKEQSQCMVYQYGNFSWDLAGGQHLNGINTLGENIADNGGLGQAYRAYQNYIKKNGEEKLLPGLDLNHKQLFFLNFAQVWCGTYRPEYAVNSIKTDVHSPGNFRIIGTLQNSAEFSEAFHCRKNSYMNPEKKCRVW
The target in another data set is Collagenase 3 (Homo sapiens, UniProt P45452). The data set is described as follows: Inhibition of human recombinant MMP13-mediated amyloid beta hydrolysis after 10 mins by fluorimetry assay.
The target in data set [10] is Insulin-degrading enzyme (Homo sapiens) (UniProt P14735). The data set is described as follows: Competitive inhibition of human recombinant IDE-mediated amyloid beta (16 to 23) hydrolysis using ATTO 655-Cys-Lys-Leu-Val-Phe-Phe-Ala-Glu-Asp-Trp as substrate. The essentials:
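Human recombinant IDE (1.87 ng/μL) preincubated 10 min at 37 °C with compound in 50 mM Hepes, 100 mM NaCl, pH 7.4. Reaction started with quenched ATTO 655-labelled peptide substrate (5 μM final), 1% DMSO final. Fluorescence read after 30 min (ex 635, em 750 nm). 8-point dose-response curves, average of at least three independent measurements. EDTA reference (2 mM).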

For data set [11] the target is unchanged. The data set is described as §1.
Data set [12] has the same target. The data set is described as follows: Reversible inhibition of human recombinant IDE-mediated amyloid beta (16 to 23) hydrolysis using ATTO 655-Cys-Lys-Leu-Val-Phe-Phe-Ala-Glu-Asp-Trp as substrate at 20 uM preincubated for 20 mins measured measured after 100 fold dilution by spectrophotometer analysis.

Sequence of Angiotensin-converting enzyme (P12821 whole entry): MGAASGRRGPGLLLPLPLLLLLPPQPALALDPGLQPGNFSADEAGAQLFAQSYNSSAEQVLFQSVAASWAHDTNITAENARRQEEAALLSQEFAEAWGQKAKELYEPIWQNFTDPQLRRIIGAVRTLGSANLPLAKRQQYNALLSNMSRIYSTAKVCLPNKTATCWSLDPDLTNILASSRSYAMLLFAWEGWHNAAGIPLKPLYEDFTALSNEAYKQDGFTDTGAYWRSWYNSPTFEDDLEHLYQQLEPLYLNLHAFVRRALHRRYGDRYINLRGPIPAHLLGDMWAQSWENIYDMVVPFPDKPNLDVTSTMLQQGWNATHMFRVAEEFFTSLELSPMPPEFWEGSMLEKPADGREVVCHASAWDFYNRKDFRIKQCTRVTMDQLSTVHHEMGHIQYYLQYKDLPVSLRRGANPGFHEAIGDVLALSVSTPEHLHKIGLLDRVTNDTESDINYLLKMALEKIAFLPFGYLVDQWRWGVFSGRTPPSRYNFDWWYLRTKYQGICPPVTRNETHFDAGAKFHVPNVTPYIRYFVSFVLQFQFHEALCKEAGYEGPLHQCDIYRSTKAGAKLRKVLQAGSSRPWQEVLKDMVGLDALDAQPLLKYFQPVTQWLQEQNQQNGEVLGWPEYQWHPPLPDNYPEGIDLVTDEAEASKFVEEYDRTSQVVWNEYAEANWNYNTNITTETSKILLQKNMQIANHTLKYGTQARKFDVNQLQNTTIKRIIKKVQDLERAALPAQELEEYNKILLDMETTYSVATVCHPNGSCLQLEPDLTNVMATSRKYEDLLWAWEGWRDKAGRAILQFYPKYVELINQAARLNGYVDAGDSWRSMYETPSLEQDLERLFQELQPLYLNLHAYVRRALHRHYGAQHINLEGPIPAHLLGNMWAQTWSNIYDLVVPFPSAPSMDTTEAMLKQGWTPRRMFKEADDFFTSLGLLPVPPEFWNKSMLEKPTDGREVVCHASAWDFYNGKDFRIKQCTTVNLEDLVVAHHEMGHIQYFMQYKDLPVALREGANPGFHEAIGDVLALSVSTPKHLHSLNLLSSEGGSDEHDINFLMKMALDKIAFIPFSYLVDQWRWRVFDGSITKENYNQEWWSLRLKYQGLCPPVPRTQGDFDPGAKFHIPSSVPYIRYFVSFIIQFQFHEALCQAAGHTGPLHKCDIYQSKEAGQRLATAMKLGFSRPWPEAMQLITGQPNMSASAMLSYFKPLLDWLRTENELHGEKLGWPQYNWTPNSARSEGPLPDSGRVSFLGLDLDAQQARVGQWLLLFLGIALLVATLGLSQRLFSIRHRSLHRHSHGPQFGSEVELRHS

In the case of `COC(=O)[C@H](Cc1c[nH]cn1)NC(=O)CN(CC(=O)O)C(=O)c1ccccc1`, the IC50 on Insulin-degrading enzyme is greater than 100 µM.

With `COC(=O)[C@H](Cc1c[nH]cn1)NC(=O)CN(CCCc1ccccc1)CC(=O)O`, on Insulin-degrading enzyme, the IC50 was found to be 0.6 µM.

As for `CNC(=O)[C@H](Cc1c[nH]cn1)NC(=O)CN(CCCc1ccccc1)CC(=O)O`, the IC50 (in [1]; on Interstitial collagenase; in data set [5]; in data set [6]; in data set [8]; against Neprilysin) was greater than 100 µM throughout. Further, the IC50 at Collagenase 3 was greater than 100 µM. This compound also returned a half-life at 1 µM in data set [2] greater than 0.667 h. The half-life at 10 µM in data set [3] is greater than 48 h; in data set [4], greater than 24 h. The same compound showed a solubility in data set [7] of 68 µM (≈ 27.3 µg/mL). The pH-dependent lipophilicity (logD) in data set [9] is -1.4.

`COC(=O)[C@H](Cc1c[nH]cn1)NC(=O)CN(CC(=O)O)Cc1ccccc1`: the inhibition entry in data set [10] and in data set [12] was “Active” throughout. The inhibition result in data set [11] was “Dose-dependent effect”.

Turning to `COC(=O)[C@H](Cc1ccccc1)NC(=O)CN(CC(=O)O)Cc1ccccc1`, the IC50 at Insulin-degrading enzyme is greater than 100 µM.

In general, IC50 refers to the point on the concentration scale where inhibition reaches its midpoint. In general, half-life refers to the time needed for the level to fall by half in the phase considered. Low values mean rapid decline, high ones slow decline. By solubility is commonly meant the dissolved amount per volume that the medium holds. As a reminder, the logD is lipophilicity at a set pH, counting ionised and neutral species.

Values taken from ChEMBL document CHEMBL3232818, “Imidazole-derived 2-[N-carbamoylmethyl-alkylamino]acetic acids, substrate-dependent modulators of insulin-degrading enzyme in amyloid-β hydrolysis” (Eur J Med Chem, 2014).
